Experiment [1] has as its system HUVEC. As to the kind of experiment: Induction of HUVEC cell line apoptosis at 100 uM. In kind it is functional, cell-based. The following applies: Homo sapiens. The essentials: (§1)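 HUVECs in MCDB131 with 10% fetal calf serum and […] bFGF, passages 10–20. Apoptosis induced by growth-factor deprivation. Cells cultured with or without compound at 25–200 µM for 24 and 48 h. Means ± SE of three independent experiments versus control.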

Experiment [2] deals with A549. The experiment in a line: Decrease in viability of human A549 cell line at 200 uM after 24 hrs relative to control by MTT assay. In kind it is functional, cell-based. The gist of the method:
(§2)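 A549 cells grown in medium with or without compound at 50–400 µM for 24 and 48 h; viability read by MTT assay and expressed as percent of vehicle (DMSO) control. Means ± SE of three independent experiments; significance tested against control.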
(Formazan colour is commonly taken as a measure of viable cells.)

In experiment [3] the test system is A549. As to the kind of experiment: Antiproliferative activity against human A549 cell line at 400 uM after 48 hrs by MTT assay. In kind it is functional, cell-based. The gist of the method: as §2
In experiment [4] the test system is A549. The experiment in a line: Antiproliferative activity against human A549 cell line at 400 uM after 24 hrs by MTT assay. It is filed as functional, cell-based. The gist of the method:
as §2

Experiment [5] relates to HUVEC. As to the kind of experiment: Induction of HUVEC cell line apoptosis at 50 uM. In kind it is functional, cell-based. The following applies: Homo sapiens. The gist of the method: as §1
The subject of experiment [6] is A549. The experiment in a line: Decrease in viability of human A549 cell line at 50 uM after 48 hrs relative to control by MTT assay. In kind it is functional, cell-based. The gist of the method:
as §2

Experiment [7] relates to HUVEC. The experiment in a line: Induction of HUVEC cell line apoptosis at 25 uM. In kind it is functional, cell-based. The following applies: Homo sapiens. The essentials: as §1
For experiment [8], the system named is HUVEC. As to the kind of experiment: Induction of HUVEC cell line apoptosis at 200 uM. It is filed as functional, cell-based. The following applies: Homo sapiens. The essentials:
as §1

The test system of experiment [9] is A549. The experiment in a line: Decrease in viability of human A549 cell line at 200 uM after 48 hrs relative to control by MTT assay. In kind it is functional. The essentials: as §2
Experiment [10] relates to A549. As to the kind of experiment: Antiproliferative activity against human A549 cell line by MTT assay. It is filed as functional, cell-based. The gist of the method: as §2
Experiment [11] deals with A549. As to the kind of experiment: Antiproliferative activity against human A549 cell line at 200 uM after 48 hrs by MTT assay. It is filed as functional, cell-based. The essentials: as §2
Experiment [12] has as its system A549. The experiment in a line: Decrease in viability of human A549 cell line at 400 uM after 48 hrs relative to control by MTT assay. In kind it is functional. The essentials: as §2
The subject of experiment [13] is A549. As to the kind of experiment: Decrease in viability of human A549 cell line at 400 uM after 24 hrs relative to control by MTT assay. It is filed as functional. The essentials:
as §2

The subject of experiment [14] is HUVEC. The experiment in a line: Inhibition of HUVEC cell line apoptosis at 100 uM. The conditions noted are these: Homo sapiens. It is filed as functional, cell-based. The gist of the method: as §1
The subject of experiment [15] is HUVEC. As to the kind of experiment: Inhibition of HUVEC cell line apoptosis at 50 uM. In kind it is functional, cell-based. The conditions noted are these: Homo sapiens. The essentials: as §1
The test system of experiment [16] is HUVEC. As to the kind of experiment: Inhibition of HUVEC cell line apoptosis at 200 uM. In kind it is functional, cell-based. The conditions noted are these: Homo sapiens. The gist of the method:
as §1

Activity calls are given as the source filed them. The calls are words filed in the database; no cut-off is given here.

As to `OCC1COc2c(Cl)cc(Cl)cc2N1` (stereo unspecified), the result in experiment [1], in experiment [2], in experiment [3], in experiment [4], in experiment [5] and in experiment [6] was Active. The outcome in experiment [7], in experiment [8] and in experiment [9] was Active.

With `Cc1ccc2c(c1)NC(CO)CO2` (stereo unspecified), the outcome in experiment [1], in experiment [5], in experiment [7] and in [8] was Active. Also, the result in experiment [10] was inactive.

Turning to `OCC1COc2ccc(Cl)cc2N1` (stereo unspecified), the outcome in experiment [1], in experiment [3], in [11], in experiment [5], in experiment [7] and in experiment [8] was Active.

In the case of `OCC1COc2c(Cl)cccc2N1` (stereo unspecified), the result in experiment [1], in experiment [5], in experiment [7] and in [8] was Active. In addition, in [10], the result was inactive.

With `CC(C)(C)c1ccc2c(c1)NC(CO)CO2` (stereo unspecified), the outcome in experiment [1], in [5], in experiment [7] and in experiment [8] was Active. Further, the Activity in experiment [12] was found to be 59.5%; in [13], 77.8%; in experiment [9], 72.6%.

As for `OCC1COc2ccccc2N1` (stereo unspecified), the result in [1], in experiment [5], in experiment [7] and in experiment [8] was Active. In [10], the result was inactive.

As for `Nc1ccc2c(c1)NC(CO)CO2` (stereo unspecified), the result in experiment [14], in [15] and in [16] was Active. In addition, the outcome in experiment [10] was inactive.
